# Reference: ChEMBL document CHEMBL3779892, “Increasing the binding affinity of VEGFR-2 inhibitors by extending their hydrophobic interaction with the active site: Design, synthesis and biological evaluation of 1-substituted-4-(4-methoxybenzyl)phthalazine derivatives” (Eur J Med Chem, 2016)
# Experiments:
# [1] = Growth inhibition of human BT549 cells at 10 uM after 48 hrs by sulforhodamine B assay; type: functional; details: BT-549, 48 h, read-out: GI
# Method in brief: (§1)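 Run at NCI on the 60-line panel. Cells grown in RPMI 1640 with 5% FBS and 2 mM L-glutamine, plated at 5000–40,000 cells/well by doubling time, and held 24 h at 37 °C before dosing. Drug (DMSO stock) given at a single final 10 µM in triplicate wells for 48 h. Adherent cells fixed with cold TCA (10% final), suspension cells with 16% TCA. SRB stain read at 515 nm. Percent growth from Tz, C and Ti.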
# [2] = system: T47D; assay: Growth inhibition of human T47D cells at 10 uM after 48 hrs by sulforhodamine B assay; type: functional; details: read-out: GI
# Method in brief: (§2)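 NCI-60 panel, adherent cells grown in RPMI 1640 with 5% FBS and 2 mM L-glutamine, plated at 5000–40,000 cells/well and preincubated 24 h at 37 °C, 5% CO2. 10 µM final compound from DMSO stock, triplicate wells, 48 h. Fixed with cold TCA (10% final, 60 min, 4 °C) and stained with 0.4% SRB. Absorbance read at 515 nm; growth calculated against time-zero and control wells.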
# [3] = system: MDA-MB-231; assay: Growth inhibition of human MDA-MB-231 cells at 10 uM after 48 hrs by sulforhodamine B assay; type: functional; details: MDA-MB-231, 48 h, read-out: GI; method in brief: as §1
# [4] = biological target: serum albumin (Bos taurus, UniProt P02769); assay: Binding affinity to bovine serum albumin at pH 7.4 at 25 degC by equilibrium dialysis method; type: ADME; details: cattle, read-out: PB (converted)
# [5] = system: CCRF-CEM; assay: Growth inhibition of human CCRF-CEM cells at 10 uM after 48 hrs by sulforhodamine B assay; type: functional; details: read-out: GI; method in brief: as §1
# [6] = system: K562; assay: Growth inhibition of human K562 cells at 10 uM after 48 hrs by sulforhodamine B assay; type: functional; details: K562, 48 h, read-out: GI; method in brief: as §1
# [7] = Growth inhibition of human MOLT4 cells at 10 uM after 48 hrs by sulforhodamine B assay; type: functional; details: MOLT-4, 48 h, read-out: GI; method in brief: as §1
# [8] = system: NCI-H460; assay: Growth inhibition of human NCI-H460 cells at 10 uM after 48 hrs by sulforhodamine B assay; type: functional; details: NCI-H460, 48 h, read-out: GI; method in brief: as §1
# [9] = Growth inhibition of human COLO205 cells at 10 uM after 48 hrs by sulforhodamine B assay; type: functional; details: COLO 205, 48 h, read-out: GI; method in brief: as §1
# [10] = system: HT-29; assay: Growth inhibition of human HT-29 cells at 10 uM after 48 hrs by sulforhodamine B assay; type: functional; details: HT-29, 48 h, read-out: GI; method in brief: as §1
# [11] = Growth inhibition of human SNB19 cells at 10 uM after 48 hrs by sulforhodamine B assay; type: functional; details: SNB-19, 48 h, read-out: GI; method in brief: as §1
# [12] = system: U-251; assay: Growth inhibition of human U251 cells at 10 uM after 48 hrs by sulforhodamine B assay; type: functional; details: U-251, 48 h, read-out: GI; method in brief: as §2
# [13] = system: Malme-3M; assay: Growth inhibition of human MALME-3M cells at 10 uM after 48 hrs by sulforhodamine B assay; type: functional; details: read-out: GI; method in brief: as §1
# [14] = Growth inhibition of human IGROV1 cells at 10 uM after 48 hrs by sulforhodamine B assay; type: functional; details: IGROV-1, 48 h, read-out: GI; method in brief: as §1
# [15] = Growth inhibition of human OVCAR3 cells at 10 uM after 48 hrs by sulforhodamine B assay; type: functional; details: OVCAR-3, 48 h, read-out: GI; method in brief: as §1
# [16] = Growth inhibition of human OVCAR4 cells at 10 uM after 48 hrs by sulforhodamine B assay; type: functional; details: OVCAR-4, 48 h, read-out: GI; method in brief: as §1
# [17] = Growth inhibition of human OVCAR8 cells at 10 uM after 48 hrs by sulforhodamine B assay; type: functional; details: OVCAR-8, 48 h, read-out: GI; method in brief: as §1
# [18] = Growth inhibition of human SKOV3 cells at 10 uM after 48 hrs by sulforhodamine B assay; type: functional; details: SK-OV-3, 48 h, read-out: GI; method in brief: as §1
# [19] = system: 786-0; assay: Growth inhibition of human 786-0 cells at 10 uM after 48 hrs by sulforhodamine B assay; type: functional; details: 786-0, 48 h, read-out: GI; method in brief: as §1
# [20] = system: A498; assay: Growth inhibition of human A498 cells at 10 uM after 48 hrs by sulforhodamine B assay; type: functional; details: A498, 48 h, read-out: GI; method in brief: as §1
# [21] = system: SN12C; assay: Growth inhibition of human SN12C cells at 10 uM after 48 hrs by sulforhodamine B assay; type: functional; details: read-out: GI; method in brief: as §1
# [22] = Growth inhibition of human TK10 cells at 10 uM after 48 hrs by sulforhodamine B assay; type: functional; details: TK-10, 48 h, read-out: GI; method in brief: as §2
# [23] = Growth inhibition of human UO31 cells at 10 uM after 48 hrs by sulforhodamine B assay; type: functional; details: UO-31, 48 h, read-out: GI; method in brief: as §2
# [24] = system: MCF7; assay: Growth inhibition of human MCF7 cells at 10 uM after 48 hrs by sulforhodamine B assay; type: functional; details: MCF7, 48 h, read-out: GI; method in brief: as §1
# serum albumin, sequence (P02769 whole entry): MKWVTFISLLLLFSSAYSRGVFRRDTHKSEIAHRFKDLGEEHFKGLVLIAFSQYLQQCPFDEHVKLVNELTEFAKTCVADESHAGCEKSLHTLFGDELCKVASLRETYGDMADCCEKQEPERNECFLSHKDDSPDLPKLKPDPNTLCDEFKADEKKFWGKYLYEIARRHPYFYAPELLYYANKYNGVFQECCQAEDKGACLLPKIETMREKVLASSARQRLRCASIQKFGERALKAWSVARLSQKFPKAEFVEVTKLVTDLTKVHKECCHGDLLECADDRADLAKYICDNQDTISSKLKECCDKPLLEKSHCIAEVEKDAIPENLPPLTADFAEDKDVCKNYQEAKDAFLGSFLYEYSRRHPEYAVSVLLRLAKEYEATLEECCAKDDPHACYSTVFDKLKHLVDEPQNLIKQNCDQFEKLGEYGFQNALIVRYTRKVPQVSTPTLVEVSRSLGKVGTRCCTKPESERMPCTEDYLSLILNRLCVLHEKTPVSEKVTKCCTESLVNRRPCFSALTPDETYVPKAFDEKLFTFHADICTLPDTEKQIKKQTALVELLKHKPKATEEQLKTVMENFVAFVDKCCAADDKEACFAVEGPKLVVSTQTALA
smiles,measurement,setting,value
COc1ccc(Cc2nnc(Nc3ccc(NC(=O)Nc4ccc(OC)cc4)cc3)c3ccccc23)cc1,inhibition of growth at 10 µM,[1],31%
same,inhibition of growth at 10 µM,[2],42%
same,inhibition of growth at 10 µM,[3],46%
same,fraction unbound,[4],0.921
same,inhibition of growth at 10 µM,[5],40%
same,inhibition of growth at 10 µM,[6],< 30%
same,inhibition of growth at 10 µM,[7],47%
same,inhibition of growth at 10 µM,[8],< 30%
same,inhibition of growth at 10 µM,[9],< 30%
same,inhibition of growth at 10 µM,[10],34%
same,inhibition of growth at 10 µM,[11],< 30%
same,inhibition of growth at 10 µM,[12],49%
same,inhibition of growth at 10 µM,[13],31%
same,inhibition of growth at 10 µM,[14],< 30%
same,inhibition of growth at 10 µM,[15],< 30%
same,inhibition of growth at 10 µM,[16],< 30%
same,inhibition of growth at 10 µM,[17],< 30%
same,inhibition of growth at 10 µM,[18],< 30%
same,inhibition of growth at 10 µM,[19],63%
same,inhibition of growth at 10 µM,[20],< 30%
same,inhibition of growth at 10 µM,[21],< 30%
same,inhibition of growth at 10 µM,[22],< 30%
same,inhibition of growth at 10 µM,[23],< 30%
same,inhibition of growth at 10 µM,[24],30%
